Data: ChEMBL document CHEMBL1143019, “Hybrid molecules of estrone: new compounds with potential antibacterial, antifungal, and antiproliferative activities” (2007)
Converted amounts (≈) assume the structure as drawn.

Assays:
Mycobacterium kansasii [1] = experiment: Antimicrobial activity against Mycobacterium kansasii My 235/80 after 14 days; format: functional; details: 336 h
How it was run: (§1)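 Run in Šula semisynthetic liquid medium containing bovine serum. Compounds added as DMSO solutions at final concentrations of […]. Each strain was also inoculated onto Löwenstein–Jensen medium to control inoculum sterility and growth.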

[2] = tested on: Mycobacterium tuberculosis; experiment: Antimicrobial activity against Mycobacterium tuberculosis My 331/88 after 21 days; format: functional; details: 504 h
L929 = experiment: Antiproliferative activity against mouse L929 cells after 72 hrs; format: functional; details: L929, 72 h
How it was run: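 About 10,000 adherent cells per well in RPMI 1640 with 10% heat-inactivated FBS and penicillin/streptomycin, without HEPES. Exposed to 10 concentrations for 72 h at 37 °C in humidified 5% CO₂. Monolayers fixed with glutaraldehyde, stained 15 min with 0.05% methylene blue, and eluted with 0.33 N HCl; OD read at 630 nm. GI50 derived from dose–response curves relative to control.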

Mycobacterium kansasii [3] = experiment: Antimicrobial activity against Mycobacterium kansasii My 6509/96 after 7 days; format: functional; details: 168 h; how it was run: as §1
[4] = tested on: Mycobacterium tuberculosis; experiment: Antimicrobial activity against Mycobacterium tuberculosis My 331/88 after 14 days; format: functional; details: 336 h
Mycobacterium kansasii [5] = experiment: Antimicrobial activity against Mycobacterium kansasii My 6509/96 after 21 days; format: functional; details: 504 h; how it was run: as §1
Mycobacterium kansasii [6] = experiment: Antimicrobial activity against Mycobacterium kansasii My 235/80 after 21 days; format: functional; details: 504 h; how it was run: as §1
HeLa = experiment: Cytotoxicity against human HeLa cells after 72 hrs; format: functional; details: for CC50: Homo sapiens, HeLa, 72 h
How it was run: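 About 10,000 cells per well in RPMI 1640 were preincubated 48 h without compound. The 10 test concentrations were then applied onto the monolayers and incubated 72 h at 37 °C in humidified 5% CO₂. Monolayers fixed with glutaraldehyde, stained with 0.05% methylene blue, and eluted with 0.33 N HCl; optical density measured at 630 nm.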

Mycobacterium avium [7] = experiment: Antimicrobial activity against Mycobacterium avium My 330/88 after 21 days; format: functional; details: 504 h
K562 = experiment: Antiproliferative activity against human K562 cells after 72 hrs; format: functional; details: K562, 72 h
How it was run: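 About 10,000 suspension cells per well in RPMI 1640 with 10% heat-inactivated FBS and penicillin/streptomycin, without HEPES. Exposed to 10 concentrations for 72 h at 37 °C in humidified 5% CO₂. Wells diluted 1:50 in CASYTON and counted electronically, each result the mean of three successive counts. GI50 is where the concentration–response curve crosses 50% of control cell count.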

Mycobacterium kansasii [8] = experiment: Antimicrobial activity against Mycobacterium kansasii My 6509/96 after 14 days; format: functional; details: 336 h; how it was run: as §1
Mycobacterium avium [9] = experiment: Antimicrobial activity against Mycobacterium avium My 330/88 after 14 days; format: functional; details: 336 h
Mycobacterium kansasii [10] = experiment: Antimicrobial activity against Mycobacterium kansasii My 235/80 after 7 days; format: functional; details: 168 h; how it was run: as §1
Candida albicans [11] = experiment: Antifungal activity against Candida albicans ATCC 44859 after 24 hrs; format: functional; details: ATCC 44859, 24 h
How it was run: (§2)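 Modified NCCLS M27-A broth microdilution with clinical isolates subcultured on Sabouraud dextrose agar. Suspensions diluted 1:50 in RPMI 1640 to give a final inoculum of 0.5–2.5×10³ CFU/mL for yeasts or 0.5–5×10⁴ CFU/mL for molds. The RPMI had L-glutamine, no bicarbonate, and 0.165 M MOPS to pH 7.0. Twofold dilutions from 250 to 0.49. Plates held at 35 °C, humid, without agitation. MIC is the lowest concentration giving ≥80% inhibition versus drug-free control, read at 24 and 48 h.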

Nakaseomyces glabratus [12] = experiment: Antifungal activity against Candida glabrata 20/I after 24 hrs; format: functional; how it was run: as §2
Candida tropicalis [13] = experiment: Antifungal activity against Candida tropicalis 156 after 24 hrs; format: functional; how it was run: as §2
Aspergillus fumigatus [14] = experiment: Antifungal activity against Aspergillus fumigatus 231 after 24 hrs; format: functional; how it was run: as §2
Pichia kudriavzevii [15] = experiment: Antifungal activity against Candida krusei E28 after 48 hrs; format: functional; how it was run: as §2
Candida albicans [16] = experiment: Antifungal activity against Candida albicans ATCC 44859 after 48 hrs; format: functional; details: ATCC 44859, 48 h; how it was run: as §2
Trichophyton benhamiae [17] = experiment: Antifungal activity against Trichophyton mentagrophytes 445 after 120 hrs; format: functional, Arthroderma benhamiae
How it was run: (§3)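 Same modified M27-A microdilution with the mold inoculum of 0.5–5×10⁴ CFU/mL. Medium was RPMI 1640 with L-glutamine, no bicarbonate, and 0.165 M MOPS at pH 7.0. Twofold dilutions from 250 to 0.49. Incubated at 35 °C in a humid atmosphere.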

Nakaseomyces glabratus [18] = experiment: Antifungal activity against Candida glabrata 20/I after 48 hrs; format: functional; how it was run: as §2
Trichosporon beigelii [19] = experiment: Antifungal activity against Trichosporon beigelii 1188 after 24 hrs; format: functional; how it was run: as §2
Candida tropicalis [20] = experiment: Antifungal activity against Candida tropicalis 156 after 48 hrs; format: functional; how it was run: as §2
Lichtheimia corymbifera [21] = experiment: Antifungal activity against Absidia corymbifera 272 after 48 hrs; format: functional; how it was run: as §2
Trichosporon beigelii [22] = experiment: Antifungal activity against Trichosporon beigelii 1188 after 48 hrs; format: functional; how it was run: as §2
Lichtheimia corymbifera [23] = experiment: Antifungal activity against Absidia corymbifera 272 after 24 hrs; format: functional; how it was run: as §2
Pichia kudriavzevii [24] = experiment: Antifungal activity against Candida krusei E28 after 24 hrs; format: functional; how it was run: as §2
Trichophyton benhamiae [25] = experiment: Antifungal activity against Trichophyton mentagrophytes 445 after 72 hrs; format: functional, Arthroderma benhamiae; how it was run: as §3
Aspergillus fumigatus [26] = experiment: Antifungal activity against Aspergillus fumigatus 231 after 48 hrs; format: functional; how it was run: as §2

Row | Compound | MIC (Mycobacterium kansasii [1]) [µM] | MIC [2] [µM] | GI50 (L929) [µg/mL] | MIC (Mycobacterium kansasii [3]) [µM] | MIC [4] [µM] | MIC (Mycobacterium kansasii [5]) [µM] | MIC (Mycobacterium kansasii [6]) [µM] | CC10 (HeLa) [µg/mL] | CC50 (HeLa) [µg/mL] | MIC (Mycobacterium avium [7]) [µM] | GI50 (K562) [µg/mL] | MIC (Mycobacterium kansasii [8]) [µM] | MIC (Mycobacterium avium [9]) [µM] | MIC (Mycobacterium kansasii [10]) [µM] | MIC (Candida albicans [11]) [µM] | MIC (Nakaseomyces glabratus [12]) [µM] | MIC (Candida tropicalis [13]) [µM] | MIC (Aspergillus fumigatus [14]) [µM] | MIC (Pichia kudriavzevii [15]) [µM] | MIC (Candida albicans [16]) [µM] | also measured
1 | Sc1nnnn1-c1ccccc1 | > 500 | > 500 | > 50 | > 500 | > 500 | > 500 | > 500 | 40 (≈ 224 µM) | > 50 | > 500 | > 50 | > 500 | > 500 | > 500 | – | – | – | – | – | – | –
2 | Sc1nnnn1-c1ccc(Cl)cc1 | > 500 | > 500 | > 50 | 250 (≈ 53.2 µg/mL) | 500 (≈ 106 µg/mL) | > 500 | > 500 | 26.4 (≈ 124 µM) | 48.9 (≈ 230 µM) | > 500 | 42.6 (≈ 200 µM) | 500 (≈ 106 µg/mL) | > 500 | 500 (≈ 106 µg/mL) | – | – | – | – | – | – | –
3 | Sc1nnnn1-c1ccc(Cl)c(Cl)c1 | 500 (≈ 124 µg/mL) | 250 (≈ 61.8 µg/mL) | 33.4 (≈ 135 µM) | 250 (≈ 61.8 µg/mL) | 250 (≈ 61.8 µg/mL) | 500 (≈ 124 µg/mL) | 500 (≈ 124 µg/mL) | 18.1 (≈ 73.2 µM) | 33.3 (≈ 135 µM) | > 500 | 31 (≈ 125 µM) | 500 (≈ 124 µg/mL) | > 250 | 500 (≈ 124 µg/mL) | – | – | – | – | – | – | –
4 | Cc1ccc(-n2nnnc2SCCCCCCCOc2ccc3c(c2)CC[C@@H]2[C@@H]3CC[C@]3(C)C(=O)CC[C@@H]23)cc1 | > 500 | > 500 | > 50 | – | 500 (≈ 279 µg/mL) | – | > 500 | 28.7 (≈ 51.4 µM) | > 50 | – | > 50 | – | > 500 | – | > 250 | > 250 | > 250 | 250 (≈ 140 µg/mL) | > 250 | > 250 | MIC (Trichophyton benhamiae [17]): > 250 µM; MIC (Nakaseomyces glabratus [18]): > 250 µM; MIC (Trichosporon beigelii [19]): > 250 µM; MIC (Candida tropicalis [20]): > 250 µM; MIC (Lichtheimia corymbifera [21]): > 250 µM; MIC (Trichosporon beigelii [22]): > 250 µM; MIC (Lichtheimia corymbifera [23]): > 250 µM; MIC (Pichia kudriavzevii [24]): > 250 µM; MIC (Trichophyton benhamiae [25]): > 250 µM; MIC (Aspergillus fumigatus [26]): > 250 µM
5 | C[C@]12CC[C@@H]3c4ccc(OCCCCCCCSc5nnnn5-c5ccccc5)cc4CC[C@H]3[C@@H]1CCC2=O | > 500 | > 500 | > 50 | – | > 500 | > 500 | > 500 | 20.3 (≈ 37.3 µM) | > 50 | – | > 50 | – | – | – | > 250 | > 250 | > 250 | 250 (≈ 136 µg/mL) | > 250 | > 250 | MIC (Trichophyton benhamiae [17]): > 250 µM; MIC (Nakaseomyces glabratus [18]): > 250 µM; MIC (Trichosporon beigelii [19]): > 250 µM; MIC (Candida tropicalis [20]): > 250 µM; MIC (Lichtheimia corymbifera [21]): > 250 µM; MIC (Trichosporon beigelii [22]): > 250 µM; MIC (Lichtheimia corymbifera [23]): > 250 µM; MIC (Pichia kudriavzevii [24]): > 250 µM; MIC (Trichophyton benhamiae [25]): > 250 µM; MIC (Aspergillus fumigatus [26]): > 250 µM
6 | C[C@]12CC[C@@H]3c4ccc(OCCCCCCCSc5nnnn5-c5ccc(Cl)cc5)cc4CC[C@H]3[C@@H]1CCC2=O | – | – | > 50 | – | – | – | – | 50 (≈ 86.3 µM) | > 50 | – | > 50 | – | – | – | > 250 | > 250 | > 250 | 250 (≈ 145 µg/mL) | > 250 | > 250 | MIC (Trichophyton benhamiae [17]): > 250 µM; MIC (Nakaseomyces glabratus [18]): > 250 µM; MIC (Trichosporon beigelii [19]): > 250 µM; MIC (Candida tropicalis [20]): > 250 µM; MIC (Lichtheimia corymbifera [21]): > 250 µM; MIC (Trichosporon beigelii [22]): > 250 µM; MIC (Lichtheimia corymbifera [23]): > 250 µM; MIC (Pichia kudriavzevii [24]): > 250 µM; MIC (Trichophyton benhamiae [25]): > 250 µM; MIC (Aspergillus fumigatus [26]): > 250 µM
